# Reference: article PMC4000071 (Journal of Toxicologic Pathology, 2014)
# pKi: −log10 of the molar value.
# Columns and labels:
# [1] = system: rat; assay: rat 1- and 3-month repeat dose toxicity; assay type: in vivo
# [2] = system: dogs; assay: cardiovascular telemetry study in dogs; assay type: in vivo; conditions: dog
# [3] = system: rat; assay: 14-day rat study; assay type: in vivo; conditions: 14-day study, unpublished data
# [4] = system: brain 5-HT1B receptors; conditions: cited from earlier work
# [5] = system: beagle dogs; assay: 1-month; assay type: in vivo
# [6] = target: 5-HT1B receptors in the rat cerebral cortex (Rattus norvegicus, UniProt P28564); assay: 5-HT1B receptor binding in rat cerebral cortex
# Sequence of 5-HT1B receptors in the rat cerebral cortex (P28564 whole entry): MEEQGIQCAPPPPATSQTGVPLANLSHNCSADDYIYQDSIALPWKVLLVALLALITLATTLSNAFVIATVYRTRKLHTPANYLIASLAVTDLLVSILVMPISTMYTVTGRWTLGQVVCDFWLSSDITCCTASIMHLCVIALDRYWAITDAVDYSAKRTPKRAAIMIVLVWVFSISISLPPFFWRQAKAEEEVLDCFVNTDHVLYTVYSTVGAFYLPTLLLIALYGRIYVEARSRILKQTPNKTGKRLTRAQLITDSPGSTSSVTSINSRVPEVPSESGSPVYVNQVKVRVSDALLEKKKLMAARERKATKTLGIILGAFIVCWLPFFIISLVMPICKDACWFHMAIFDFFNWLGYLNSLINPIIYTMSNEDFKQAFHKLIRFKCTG
# [7] = man, 5 mg projected efficacious dose; cited from earlier work
# [8] = system: healthy volunteers; conditions: single ascending oral doses from 1 to 40 mg; cited from earlier work
# [9] = system: beagle dogs; assay: 1-month toxicity study, in-life, clinical pathology and pathology; assay type: in vivo; conditions: dog
# [10] = target: T1, adrenergic α1D receptor (Homo sapiens, UniProt P25100); assay: secondary pharmacology screens, α1D; assay type: binding; conditions: 10 µM
# T1 sequence (P25100 1-572): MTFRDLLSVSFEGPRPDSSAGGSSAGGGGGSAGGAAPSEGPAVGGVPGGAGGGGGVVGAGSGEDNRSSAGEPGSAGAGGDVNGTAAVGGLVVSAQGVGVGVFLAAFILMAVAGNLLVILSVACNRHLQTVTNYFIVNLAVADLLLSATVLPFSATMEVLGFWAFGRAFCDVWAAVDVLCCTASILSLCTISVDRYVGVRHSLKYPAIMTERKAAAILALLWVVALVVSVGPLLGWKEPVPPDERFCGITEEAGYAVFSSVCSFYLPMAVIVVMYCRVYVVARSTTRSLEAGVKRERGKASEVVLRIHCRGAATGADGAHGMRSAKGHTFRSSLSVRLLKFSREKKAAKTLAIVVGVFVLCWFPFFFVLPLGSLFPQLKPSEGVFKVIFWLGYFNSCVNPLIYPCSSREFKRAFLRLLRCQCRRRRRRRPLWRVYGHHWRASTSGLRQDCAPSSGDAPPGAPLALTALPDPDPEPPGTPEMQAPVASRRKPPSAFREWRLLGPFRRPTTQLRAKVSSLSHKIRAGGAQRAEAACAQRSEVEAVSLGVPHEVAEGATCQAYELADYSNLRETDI
# [11] = 3-month toxicity study, toxicokinetics; assay type: in vivo, beagle dogs; conditions: 30 mg/kg/day
# Outline: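 Dogs received 7, 15 or 30 mg/kg/day by oral gavage for 3 months. Serial blood was drawn on Days 1, 23, 56 and 91, pre-dose and from 0.5 to 24 h post-dose. One decedent was sampled on Day 86 before euthanasia. Plasma drug was measured and tmax, Cmax, AUC and t1/2 were derived.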
# [12] = system: guinea pig; conditions: 0.6 µmol/kg. p.o.; cited from earlier work
# [13] = 1-month, 47 mg/kg/day, 4 affected dogs
# [14] = 1-month, 47 mg/kg/day, Week 2 until end of dosing
structure (smiles),measurement,setting,value
"COc1cc2c(c(N3CCN(C)CC3)c1)O[C@@H](C(=O)Nc1ccc(N3CCOCC3)cc1)CC2 [AZD3783, (2R)-6-methoxy-8-(4-methylpiperazin-1-yl)-N-(4-morpholin-4-ylphenyl) chromane-2-carboxamide]",PLD,[1],caused generalized PLD
same,nervous tissue pathology,"[1]; 1 month, 126 mg/kg/day",minimal neuronal vacuolation in the DRG and brain stem
same,"nervous tissue pathology (DRG, brain stem, spinal cord)","[1]; 3 months, 100 mg/kg/day, unpublished results",minimal to slight neuronal vacuolation with eosinophilic deposits
same,cardiovascular effect (telemetry),[2]; 14 mg/kg/day,no effect
same,cardiovascular effect (telemetry),[2]; 47 mg/kg,modest tachycarda with decrease in blood pressure
same,PLD in tissues,[3],dose-dependent PLD in a limited number of tissues
same,binding to brain 5-HT1B receptors (PET),[4]; human subjects,bind dose-dependently
same,receptor occupancy in brain region,"[4]; man, 5 mg dose",50%
same,brain microscopic findings,"[5]; 2.3 mg/kg/day, 4 weeks",No treatment-related microscopic change in the brain
same,"brain microscopic findings, other three dogs","[5]; 47 mg/kg/day, 4 weeks",minimal to moderate foamy cytoplasmic vacuolation of neurons
same,mortality,"[5]; a male in the 47 mg/kg/day group, severe clinical signs",euthanized on Day 20
same,"brain microscopic findings, decedant","[5]; male, 47 mg/kg/day, euthanized Day 20","neuronal degeneration and necrosis microscopically, accompanied by minimal gliosis in the medulla oblongata"
same,brain microscopic findings,"[5]; two dogs, 14 mg/kg/day, 4 weeks","minimal granular, yellowish pigmentation in the cytoplasm of neurons in the medulla oblongata"
same,pKi,[6]; rat cerebral cortex,7.29
same,affinity lower than for the guinea pig or human 5-HT1B receptors,[6]; rat vs guinea pig or human,approximately 4 fold
same,estimated AUC,[7],0.383 µM·h
same,tolerability,[8],well tolerated
same,ECG,[9]; 1-month,no treatment-related effect on ECG
same,pathological findings in spinal cord or any CNS tissues,"[9]; 1-month, 2.3 mg/kg/day",no pathological findings
same,pathological findings in spinal cord or any CNS tissues,"[9]; 1-month, 14 mg/kg/day",no pathological findings
same,dogs with mild to marked increases in liver enzymes (incidence),"[9]; 1-month, 47 mg/kg/day",4 of 12
same,electron microscopy of liver and gallbladder,"[9]; 1-month, 47 mg/kg/day",lamellar bodies consistent with PLD
same,liver microscopic findings,"[9]; 1-month, 47 mg/kg/day","inflammatory cell infiltration, degenerative and necrotic changes in the centrilobular region and moderate pigments in histiocytes"
same,lymphoid tissues microscopic findings,"[9]; 1-month, 47 mg/kg/day",increased incidence and severity of lymphocytolysis
same,ALT increase in affected dogs,[9]; [13],up to 17 fold vs. pretest
same,Aspartate aminotransferase (AST) increase in affected dogs,[9]; [13],up to 7 fold vs. pretest
same,GLDH increase in affected dogs,[9]; [13],up to 37 fold vs. pretest
same,alanine aminotransferase (ALT) group mean elevation,[9]; [14],approximately 3 fold
same,glutamate dehydrogenase (GLDH) group mean elevation,[9]; [14],~7 fold
same,mortality,"[9]; 1-month, 2.3, 14, 47 mg/kg/day",All animals survived to scheduled necropsy
same,ophthalmology observations,"[9]; 1-month, all doses",No treatment-related observations were seen in the eyes of any dog
same,platelet counts increase,"[9]; 1-month, females, 47 mg/kg/day",24–52%
same,platelet counts increase,"[9]; 1-month, males, 47 mg/kg/day",10–15%
same,pathological findings in spinal cord or any CNS tissues,[9]; recovery animals previously dosed at 47 mg/kg/day,no pathological findings
same,binding to adrenergic α1D receptor,[10],binds
same,plasma concentration,"[11]; decedent female, prior to euthanasia on Day 86",17 µM
same,exposure relative to predicted therapeutic exposure,"[11]; dog, 3-month study",350 fold
same,anxiolytic and anti-depressant efficacy,[12],elicit effects indicative of anxiolytic and anti-depressant efficacy
same,extracellular serotonin in the brain,[12],increase extracellular serotonin in the brain
